Assay results as given in ChEMBL document CHEMBL4229335 (Eur J Med Chem, 2018).

Tests used:
HL-60 = assay: Antiproliferative activity against human HL60 cells after 72 hrs by MTT assay; assay type: functional, cell-based; conditions: HL-60, 72 h
Outline: (§1)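 MTT assay with 72 h exposure to graded concentrations in triplicate. MTT solution then DMSO were added, followed by 10 min at room temperature, with absorbance read at 490 nm. IC50 is reported as the mean of three independent experiments. 5-FU served as positive control.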

PC-3 = assay: Antiproliferative activity against human PC3 cells after 72 hrs by MTT assay; assay type: functional, cell-based; conditions: PC-3, 72 h; outline: as §1
Bel-7402 = assay: Antiproliferative activity against human Bel7402 cells after 72 hrs by MTT assay; assay type: functional, cell-based; conditions: Bel-7402, 72 h; outline: as §1
Bel7402/5-FU = assay: Antiproliferative activity against human Bel7402/5-FU cells after 72 hrs by MTT assay; assay type: functional, cell-based; outline: as §1
L02 = assay: Antiproliferative activity against human LO2 cells after 72 hrs by MTT assay; assay type: cell-based; conditions: L02, 72 h; outline: as §1
[1] = Selectivity index, ratio of IC50 for human LO2 cells to IC50 for human Bel7402 cells; assay type: toxicity; conditions: LO2 cells versus Bel7402 cells, read-out: Ratio IC50
Outline: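 SI was calculated as IC50 in L-02 normal liver cells divided by IC50 in Bel-7402 cells, both from the 72 h MTT assay.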

| Structure (SMILES) | IC50 (HL-60) [µM] | IC50 (PC-3) [µM] | IC50 (Bel-7402) [µM] | IC50 (Bel7402/5-FU) [µM] | IC50 (L02) [µM] | selectivity ratio [1] |
| --- | --- | --- | --- | --- | --- | --- |
| C=C1C(=O)[C@@]23C(=O)O[C@H]4CCC(C)(C)[C@H]5[C@H](O)OC[C@@]45[C@@H]2CC[C@@H]1[C@H]3O | 28.1 | 30.6 | 32.1 | 44.3 | 27.1 | 0.8 |
| C=C1C(=O)[C@@]23C(=O)O[C@H]4CCC(C)(C)[C@H]5C(=O)OC[C@@]45[C@@H]2CC[C@@H]1[C@H]3OC(=O)CCCc1ccc(N(CCCl)CCCl)cc1 | 9.94 | 5.5 | 3.06 | 15.6 | 49.8 | 16.3 |
| COC(=O)[C@H](Cc1ccc(N(CCCl)CCCl)cc1)NC(=O)CCC(=O)O | 12.4 | 57.3 | 46.5 | > 100 | 68.6 | 1.5 |
